Test results published in ChEMBL document CHEMBL1142576, “New bioactive clerodane diterpenoids from the bark of Casearia grewiifolia” (J Nat Prod, 2005).
Converted amounts (≈) assume the structure as drawn.

Tests used:
[1] = system: Plasmodium falciparum; assay: Antimalarial activity against Plasmodium falciparum K1 by [3H]hypoxanthine uptake; format: functional, organism-based
Summary of the method: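 P. falciparum K1 (multidrug-resistant strain) kept in culture after Trager and Jensen; in vitro microculture radioisotope assay per Desjardins. Parasite growth read as [3H]-hypoxanthine uptake; IC50 = concentration giving 50% reduction in growth. Artemisinin as positive control.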

[2] = system: Mycobacterium tuberculosis; assay: Antimycobacterial activity against Mycobacterium tuberculosis H37Ra by Alamar blue assay; format: functional
Summary of the method: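 Microplate Alamar Blue Assay (MABA) against strain H37Ra, with isoniazid and kanamycin sulfate as positive-control drugs.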

[3] = system: KB; assay: Cytotoxicity against human KB cells; format: functional, cell-based
Summary of the method: (§1)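 Human cancer cell lines: epidermoid carcinoma KB, breast cancer BC1 and small cell lung cancer NCI-H187. Colorimetric cytotoxicity method of Skehan and co-workers, with ellipticine as reference.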

[4] = Cytotoxicity against human BC1 cells; format: functional, cell-based; summary of the method: as §1
[5] = system: NCI-H187; assay: Cytotoxicity against human NCI-H187 cells; format: functional, cell-based; summary of the method: as §1

Compound	IC50 [1] [µg/mL]	MIC [2] [µg/mL]	IC50 [3] [µg/mL]	IC50 [4] [µg/mL]	IC50 [5] [µg/mL]
C=CC(=C)CC[C@]1(C)[C@H]2C[C@H](OC(=O)C(C)CC)C=C3[C@H](OC(C)=O)O[C@H](OC(C)=O)[C@@]32[C@H](OC)C[C@@H]1C (relative stereo)	3.2 (≈ 6.01 µM)	12.5 (≈ 23.5 µM)	7.6 (≈ 14.3 µM)	4 (≈ 7.51 µM)	0.8 (≈ 1.5 µM)
C=CC(=C)CC[C@]1(C)[C@H]2C[C@H](OC(=O)C(C)CC)C=C3[C@H](OC(C)=O)O[C@H](OC(C)=O)[C@@]32[C@H](O)C[C@@H]1C (relative stereo)	3.1 (≈ 5.98 µM)	12.5 (≈ 24.1 µM)	2.8 (≈ 5.4 µM)	2.5 (≈ 4.82 µM)	5.3 (≈ 10.2 µM)
C=CC(=C)CC[C@]1(C)[C@H]2C[C@H](OC(=O)CC(C)C)C=C3[C@H](OC(C)=O)O[C@H](OC(C)=O)[C@@]32[C@H](OC)C[C@@H]1C (relative stereo) [CASEARGREWIIN A]	2.9 (≈ 5.44 µM)	12.5 (≈ 23.5 µM)	8.7 (≈ 16.3 µM)	4.6 (≈ 8.64 µM)	0.9 (≈ 1.69 µM)
C=C/C(C)=C\C[C@]1(C)[C@H](C)[C@@H](OC(=O)/C=C/c2ccc(O)cc2)[C@H](O)[C@@]23C(=C[C@H](OC(=O)CCC)C[C@@H]12)[C@@H](OC(C)=O)O[C@H]3OC(C)=O (relative stereo) [CASEARGREWIIN B]	2.4 (≈ 3.6 µM)	12.5 (≈ 18.7 µM)	2.3 (≈ 3.45 µM)	1.9 (≈ 2.85 µM)	1.5 (≈ 2.25 µM)
C=C/C(C)=C\C[C@]1(C)[C@H](C)[C@@H](OC(C)=O)[C@H](O)[C@@]23C(=C[C@H](OC(=O)CC(C)C)C[C@@H]12)[C@@H](OC(C)=O)O[C@H]3OC(C)=O (relative stereo) [CASEARGREWIIN C]	3 (≈ 5.2 µM)	25 (≈ 43.4 µM)	1.9 (≈ 3.29 µM)	2 (≈ 3.47 µM)	0.3 (≈ 0.52 µM)
C[C@@H]1CC[C@H]2[C@@H](C)C(=O)O[C@@H]3O[C@@]4(C)CC[C@@H]1[C@]32OO4 [ARTEMISININ]	0.001 (≈ 0.00354 µM)	–	–	–	–
C=C/C(C)=C\C[C@]1(C)[C@H](C)CC[C@@]23C(=C[C@H](O)C[C@@H]12)[C@@H](OC(C)=O)O[C@H]3OC(C)=O [CASEARGREWIIN D]	3.3 (≈ 7.88 µM)	12.5 (≈ 29.9 µM)	1.3 (≈ 3.11 µM)	0.1 (≈ 0.239 µM)	1.5 (≈ 3.58 µM)
Cc1c2ccncc2c(C)c2c1[nH]c1ccccc12 [ELLIPTECINE]	–	–	–	0.26 (≈ 1.06 µM)	–
NNC(=O)c1ccncc1 [ISONIAZID]	–	0.05 (≈ 0.365 µM)	–	–	–
NC[C@H]1O[C@H](O[C@H]2[C@H](O)[C@@H](O[C@H]3O[C@H](CO)[C@@H](O)[C@H](N)[C@H]3O)[C@H](N)C[C@@H]2N)[C@H](O)[C@@H](O)[C@@H]1O.O=S(=O)(O)O [KANAMYCIN SULFATE]	–	2.5	–	–	–
